Assay results reported in ChEMBL document CHEMBL1649147, “Antistaphylococcal activity of dihydrophthalazine antifolates, a family of novel antibacterial drugs” (2009).
≈ marks a conversion by molar mass, not a printed value.

Key:
Staphylococcus aureus [1] = test: Antibacterial activity against methicillin-susceptible Staphylococcus aureus ATCC 29213 by broth macrodilution method; format: functional; conditions: ATCC29213
[2] = system: coagulase-negative staphylococci; test: Antibacterial activity against Tmp-resistant coagulase-negative staphylococci by agar dilution method
Staphylococcus aureus [3] = test: Antibacterial activity against methicillin-resistant Staphylococcus aureus 145 by broth macrodilution method; format: functional
Staphylococcus aureus [4] = test: Antibacterial activity against vancomycin-resistant Staphylococcus aureus VRS1 by broth macrodilution method; format: functional
Method in brief: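 Michigan VRSA strain, one of 12 staphylococci later used in time-kill studies. MIC was determined by broth macrodilution and reported in μg/ml.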

Staphylococcus aureus [5] = test: Antibacterial activity against methicillin-susceptible, vancomycin-intermediate Staphylococcus aureus 505 by broth macrodilution method; format: functional
[6] = system: Staphylococcus epidermidis; test: Antibacterial activity against methicillin-susceptible coagulase-negative Staphylococcus epidermidis 051 after 50 passages by agar dilution method; format: functional
Method in brief: (§1)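 Daily serial passage for up to 50 days at 35°C for 24 h in 1 ml MHB. Each transfer used 10 µl from the tube nearest the MIC (1–2 dilutions below) with the same turbidity as the drug-free control. MICs were measured by agar dilution, with changes given as log2 steps.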

[7] = system: Staphylococcus epidermidis; test: Antibacterial activity against methicillin-resistant coagulase-negative Staphylococcus epidermidis 197 after 50 passages by agar dilution method; format: functional; method in brief: as §1
[8] = system: coagulase-negative staphylococci; test: Antibacterial activity against methicillin-susceptible coagulase-negative staphylococci by agar dilution method
[9] = system: Staphylococcus epidermidis; test: Antibacterial activity against methicillin-resistant coagulase-negative Staphylococcus epidermidis 225 by broth macrodilution method; format: functional
Staphylococcus aureus [10] = test: Antibacterial activity against methicillin-resistant Staphylococcus aureus 507 by broth macrodilution method; format: functional
Staphylococcus aureus [11] = test: Antibacterial activity against Tmp-susceptible Staphylococcus aureus by agar dilution method; format: functional
Method in brief: (§2)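 MICs by agar dilution on Mueller-Hinton agar following CLSI guidelines. S. aureus ATCC 29213 and E. faecalis ATCC 29212 were run as quality controls with each set, and test-strain MICs were kept only if control MICs fell within acceptable ranges.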

Staphylococcus aureus [12] = test: Antibacterial activity against methicillin-susceptible Staphylococcus aureus 505 by broth macrodilution method; format: functional
[13] = system: Staphylococcus epidermidis; test: Antibacterial activity against methicillin-susceptible coagulase-negative Staphylococcus epidermidis 057 by broth macrodilution method; format: functional
[14] = system: Staphylococcus epidermidis; test: Antibacterial activity against methicillin-resistant coagulase-negative Staphylococcus epidermidis 345 by broth macrodilution method; format: functional
Staphylococcus aureus [15] = test: Antibacterial activity against methicillin-resistant and vancomycin-resistant Staphylococcus aureus VRS1 by agar dilution method; format: functional
Method in brief: (§3)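 Agar dilution on Mueller-Hinton agar per CLSI guidelines. S. aureus ATCC 29213 and E. faecalis ATCC 29212 were run with each set, and test MICs were accepted only when the control strains fell within acceptable ranges.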

Staphylococcus aureus [16] = test: Antibacterial activity against Tmp-susceptible coagulase-negative Staphylococcus aureus by agar dilution method; format: functional; method in brief: as §2
[17] = system: Staphylococcus epidermidis; test: Antibacterial activity against methicillin-resistant coagulase-negative Staphylococcus epidermidis 197 by broth macrodilution method; format: functional
[18] = system: Staphylococcus epidermidis; test: Antibacterial activity against methicillin-resistant, Linezolid non-susceptible coagulase-negative Staphylococcus epidermidis 345 by agar dilution method; format: functional
[19] = system: Staphylococcus epidermidis; test: Antibacterial activity against methicillin-susceptible coagulase-negative Staphylococcus epidermidis 057 after 10 passages by agar dilution method; format: functional
Method in brief: (§4)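 Daily serial passage for up to 50 days at 35°C for 24 h in 1 ml MHB. […] Each transfer used 10 µl from the tube nearest the MIC (1–2 dilutions below) with the same turbidity as the drug-free control. […] MICs were measured by agar dilution, with changes given as log2 steps.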

[20] = system: Staphylococcus epidermidis; test: Antibacterial activity against methicillin-resistant coagulase-negative Staphylococcus epidermidis 074 by broth macrodilution method; format: functional
[21] = system: Staphylococcus epidermidis; test: Antibacterial activity against methicillin-resistant, vancomycin-intermediate coagulase-negative Staphylococcus epidermidis 225 by agar dilution method; format: functional; method in brief: as §3
Staphylococcus aureus [22] = test: microbe, parasite or virus in culture; conditions: 505
[23] = system: Staphylococcus epidermidis; test: Antibacterial activity against methicillin-susceptible coagulase-negative Staphylococcus epidermidis 051 by broth macrodilution method; format: functional
Staphylococcus aureus [24] = test: Antibacterial activity against methicillin-susceptible Staphylococcus aureus ATCC 29213 after 50 passages by agar dilution method; format: functional; conditions: ATCC29213; method in brief: as §4
[25] = system: coagulase-negative staphylococci; test: Antibacterial activity against Tmp-susceptible coagulase-negative staphylococci by agar dilution method
[26] = system: Staphylococcus epidermidis; test: Antibacterial activity against methicillin-resistant, Linezolid non-susceptible coagulase-negative Staphylococcus epidermidis 345 after 50 passages by agar dilution method; format: functional; method in brief: as §1
Staphylococcus aureus [27] = test: Antibacterial activity against methicillin-susceptible Staphylococcus aureus by agar dilution method; format: functional; method in brief: as §3
Staphylococcus aureus [28] = test: Antibacterial activity against methicillin-resistant Staphylococcus aureus ATCC 43300 by broth macrodilution method; format: functional; conditions: ATCC43300
[29] = system: coagulase-negative staphylococci; test: Antibacterial activity against methicillin-resistant coagulase-negative staphylococci by agar dilution method
Staphylococcus aureus [30] = test: Antibacterial activity against methicillin-susceptible, vancomycin-intermediate Staphylococcus aureus 505 after 50 passages by agar dilution method; format: functional; method in brief: as §4
Staphylococcus aureus [31] = test: Antibacterial activity against methicillin-resistant and vancomycin-resistant Staphylococcus aureus VRS1 after 50 passages by agar dilution method; format: functional; method in brief: as §4
Staphylococcus aureus [32] = test: Antibacterial activity against methicillin-resistant Staphylococcus aureus ATCC 43300 after 50 passages by agar dilution method; format: functional; conditions: ATCC43300
Method in brief: (§5)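 Serial passage under drug. Inoculum was ~1 × 10^6 CFU/ml from overnight MHA growth, in 1 ml MHB at 35°C for 24 h. Drug ranged from 4 log2 steps above to 3 log2 steps below the MIC. […] MIC change is given as log2 steps.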

Staphylococcus aureus [33] = test: Antibacterial activity against methicillin-resistant Staphylococcus aureus 145 after 50 passages by agar dilution method; format: functional; method in brief: as §5
[34] = system: Staphylococcus epidermidis; test: Antibacterial activity against methicillin-resistant, vancomycin-intermediate coagulase-negative Staphylococcus epidermidis 225 after 50 passages by agar dilution method; format: functional; method in brief: as §4
Staphylococcus aureus [35] = test: Antibacterial activity against Tmp-resistant Staphylococcus aureus by agar dilution method; format: functional; method in brief: as §2
[36] = system: Staphylococcus epidermidis; test: Antibacterial activity against methicillin-susceptible coagulase-negative Staphylococcus epidermidis 057 after 50 passages by agar dilution method; format: functional; method in brief: as §1
Staphylococcus aureus [37] = test: Antibacterial activity against methicillin-resistant Staphylococcus aureus by agar dilution method; format: functional; method in brief: as §3

Compound	MIC50 [2] [µg/mL]	MIC [6] [µg/mL]	MIC [7] [µg/mL]	MIC [8] [µg/mL]	MIC90 [8] [µg/mL]	MIC [9] [µg/mL]	MIC50 (Staphylococcus aureus [11]) [µg/mL]	MIC90 (Staphylococcus aureus [11]) [µg/mL]	MIC [13] [µg/mL]	MIC [14] [µg/mL]	MIC (Staphylococcus aureus [16]) [µg/mL]	MIC [17] [µg/mL]	MIC [18] [µg/mL]	MIC [20] [µg/mL]	MIC [21] [µg/mL]	MIC [23] [µg/mL]	MIC (Staphylococcus aureus [24]) [µg/mL]	MIC50 [25] [µg/mL]	MIC90 [25] [µg/mL]	MIC [26] [µg/mL]	other results
CCC[C@@H]1C[C@@H](C(=O)N[C@@H]([C@H]2O[C@H](SC)[C@H](O)[C@@H](O)[C@H]2O)[C@H](C)Cl)N(C)C1 [CLINDAMYCIN]	2 (≈ 4.71 µM)	4 (≈ 9.41 µM)	2 (≈ 4.71 µM)	0.125 (≈ 0.294 µM)	0.125 (≈ 0.294 µM)	> 128	> 32	> 32	0.125 (≈ 0.294 µM)	1 (≈ 2.35 µM)	≤ 0.06	0.125 (≈ 0.294 µM)	2 (≈ 4.71 µM)	0.25 (≈ 0.588 µM)	> 32	0.125 (≈ 0.294 µM)	32 (≈ 75.3 µM)	0.125 (≈ 0.294 µM)	> 32	4 (≈ 9.41 µM)	MIC (Staphylococcus aureus [1]): 0.125 µg/mL (≈ 0.294 µM); MIC (Staphylococcus aureus [3]): > 32 µg/mL; MIC (Staphylococcus aureus [4]): > 512 µg/mL; MIC (Staphylococcus aureus [5]): 0.125 µg/mL (≈ 0.294 µM); MIC (Staphylococcus aureus [10]): 512 µg/mL (≈ 1200 µM); MIC (Staphylococcus aureus [12]): 0.125 µg/mL (≈ 0.294 µM); MIC (Staphylococcus aureus [15]): > 32 µg/mL; MIC [19]: > 128 µg/mL; MIC (Staphylococcus aureus [22]): > 128 µg/mL; MIC50 (Staphylococcus aureus [27]): 0.125 µg/mL (≈ 0.294 µM); MIC90 (Staphylococcus aureus [27]): > 32 µg/mL; MIC (Staphylococcus aureus [28]): > 32 µg/mL; MIC50 [29]: 0.25 µg/mL (≈ 0.588 µM)
CC(=O)NC[C@H]1CN(c2ccc(N3CCOCC3)c(F)c2)C(=O)O1 [LINEZOLID]	1 (≈ 2.96 µM)	128 (≈ 379 µM)	32 (≈ 94.9 µM)	1 (≈ 2.96 µM)	2 (≈ 5.93 µM)	2 (≈ 5.93 µM)	2 (≈ 5.93 µM)	2 (≈ 5.93 µM)	2 (≈ 5.93 µM)	64 (≈ 190 µM)	1 (≈ 2.96 µM)	2 (≈ 5.93 µM)	32 (≈ 94.9 µM)	1 (≈ 2.96 µM)	2 (≈ 5.93 µM)	2 (≈ 5.93 µM)	16 (≈ 47.4 µM)	1 (≈ 2.96 µM)	2 (≈ 5.93 µM)	128 (≈ 379 µM)	MIC90 [2]: 2 µg/mL (≈ 5.93 µM); MIC (Staphylococcus aureus [30]): 16 µg/mL (≈ 47.4 µM); MIC (Staphylococcus aureus [31]): 32 µg/mL (≈ 94.9 µM); MIC (Staphylococcus aureus [32]): 64 µg/mL (≈ 190 µM); MIC (Staphylococcus aureus [33]): 16 µg/mL (≈ 47.4 µM); MIC [34]: 16 µg/mL (≈ 47.4 µM); MIC (Staphylococcus aureus [35]): 1 µg/mL (≈ 2.96 µM); MIC50 (Staphylococcus aureus [35]): 1 µg/mL (≈ 2.96 µM); MIC90 (Staphylococcus aureus [35]): 2 µg/mL (≈ 5.93 µM); MIC [36]: 64 µg/mL (≈ 190 µM); MIC50 (Staphylococcus aureus [37]): 2 µg/mL (≈ 5.93 µM); MIC90 (Staphylococcus aureus [37]): 2 µg/mL (≈ 5.93 µM); MIC50 (Staphylococcus aureus [27]): 2 µg/mL (≈ 5.93 µM); MIC90 (Staphylococcus aureus [27]): 2 µg/mL (≈ 5.93 µM); MIC50 [29]: 1 µg/mL (≈ 2.96 µM); MIC90 [29]: 2 µg/mL (≈ 5.93 µM)
